Screening data (PubChem)
TRPC4 PAM = allosterically enhances the mouse TRPC4 cation channel; HEK293 TRPC4beta/mu-opioid, DAMGO EC20, Fluo-4 Ca2+ flux; hits give high values; 310,000 compounds, 0.42% hits; B-score at 10 µM; Q9QUQ5;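 active means B-score of calcium response area above 5 SD of library B-scores, with initial fluorescence ratio within 5 SD of library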
Target sequence (Q9QUQ5 whole entry, looked up): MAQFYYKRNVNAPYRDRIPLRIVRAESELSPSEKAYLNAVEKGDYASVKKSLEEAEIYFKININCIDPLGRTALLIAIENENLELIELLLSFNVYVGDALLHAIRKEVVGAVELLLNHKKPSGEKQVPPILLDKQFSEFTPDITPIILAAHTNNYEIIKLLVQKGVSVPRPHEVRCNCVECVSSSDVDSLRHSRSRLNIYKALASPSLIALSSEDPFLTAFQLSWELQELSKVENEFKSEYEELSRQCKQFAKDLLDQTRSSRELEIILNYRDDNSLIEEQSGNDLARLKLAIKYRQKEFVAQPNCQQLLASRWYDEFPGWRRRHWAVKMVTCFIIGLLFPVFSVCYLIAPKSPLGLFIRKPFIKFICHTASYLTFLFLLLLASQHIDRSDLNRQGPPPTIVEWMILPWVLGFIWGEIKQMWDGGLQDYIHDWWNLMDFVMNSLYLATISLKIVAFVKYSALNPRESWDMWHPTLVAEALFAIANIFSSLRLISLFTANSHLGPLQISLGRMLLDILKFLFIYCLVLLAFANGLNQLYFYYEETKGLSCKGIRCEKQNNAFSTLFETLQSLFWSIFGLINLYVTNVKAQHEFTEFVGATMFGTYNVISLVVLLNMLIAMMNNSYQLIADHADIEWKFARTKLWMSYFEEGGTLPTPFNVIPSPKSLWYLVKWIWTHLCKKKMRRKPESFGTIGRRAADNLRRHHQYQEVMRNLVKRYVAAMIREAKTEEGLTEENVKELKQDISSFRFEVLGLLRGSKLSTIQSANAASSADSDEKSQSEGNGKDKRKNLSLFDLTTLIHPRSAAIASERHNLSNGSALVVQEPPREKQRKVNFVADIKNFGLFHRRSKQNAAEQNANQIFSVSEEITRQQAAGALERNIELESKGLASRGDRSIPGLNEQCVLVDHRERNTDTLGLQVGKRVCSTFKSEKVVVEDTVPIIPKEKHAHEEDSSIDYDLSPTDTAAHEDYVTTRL
TRPC4 inh = blocks the mouse TRPC4 cation channel. AID 2247. 300,000 compounds, 0.39% hits. HEK293 TRPC4beta/mu-opioid, DAMGO-evoked Fluo4 calcium flux; hits give low values. B-score at 10 µM. Q9QUQ5;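 active means B-score over 3 SD under the library average, no early fluorescence shift, positive overall ratio signal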
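Assay system: HEK293 cells with stable TRPC4beta plus mu-opioid receptor expression; Probe or stimulus: DAMGO in two steps, submaximal then maximal; Dosing: single-point compound dosing; Measured by: Fluo4 calcium-dye fluorescence, kinetic read; Read-out basis: B score from integrated Fluo4 fluorescence ratio.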
TRPC6 act = mouse TRPC6 channel activation; Q61143; HEK293-TRPC6 membrane potential dye fluorescence; hits give high values; B-score at 10 µM; 310,000 compounds, 0.13% hits;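 active means B-score of the integrated fluorescence ratio above library mean plus 3 SD, and starting fluorescence ratio within library mean plus 5 SD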;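 further: higher score means more depolarization so channel activation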
TRPC6 inhibitor = mouse TRPC6 channel inhibition | HEK293-TRPC6, membrane potential dye, ACh-evoked depolarization; hits give low values | B-score at 10 µM | 310,000 compounds, 1.1% hits | Q61143;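 active means B-score under library mean minus 3 SD, initial fluorescence not abnormally high, positive integrated signal ratio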;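 further: B-score derived from integrated fluorescence ratio over the kinetic read; more negative B-score means stronger inhibition of depolarization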
TRPC4 agonist = activators of mouse TRPC4 channel | 310,000 compounds, 0.49% hits | B-score at 10 µM | HEK293 TRPC4beta/mu-opioid, Fluo4 calcium fluorescence; hits give high values;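 active means B-score above 5 SD of library B-scores, and initial fluorescence ratio not above library mean plus 5 SD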;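 further: positive B-score marks a calcium rise read as TRPC4 activation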
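system = HEK293 cells stably co-expressing mouse TRPC4beta and mu-opioid receptor | schedule = Fluo4 dye loading 45 min at room temperature, 110 s recording | measure = B-scored integrated calcium fluorescence ratio | signal = Fluo4 calcium-sensitive dye fluorescence, kinetic, 1 Hz baseline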
TRPC4 spec 2 = mouse TRPC4 off-target activity of TRPC6 inhibitors, second screen; HEK293 TRPC4/MOR, membrane potential dye fluorescence; channel activated by saturating DAMGO dose; inhibition, % at 10 µM; shares compounds with TRPC6 inhibitor; 920 compounds, 42% hits; AID 2776;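 active means compounds whose fluorescence signal differed from control wells by over 3 SD, either direction, in both duplicate plates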
TRPC4 spec = mouse TRPC4 off-target activity of TRPC6 inhibitors. HEK293 TRPC4/mu-opioid, membrane potential fluorescence. 920 compounds, 61% hits. shares compounds with TRPC6 inhibitor. activity change, negative = inhibition, % at 10 µM;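 active means rise or fall in signal beyond 3 SD of buffer-only wells in both replicate plates, either sign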;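 further: integrated kinetic ratio of fluorescence range over baseline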
HEK293 MPD ctr 2-1 = second check of TRPC6 inhibitor effects in parental HEK293 cells; shares compounds with TRPC6 inhibitor; parental HEK293 membrane potential dye fluorescence; maximal acetylcholine challenge after compound addition; signal change vs control, % at 10 µM; 920 compounds, 31% hits; AID 2779;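 active means membrane potential signal moving either way by over 3 SD of the maximum-effect control, in both duplicate plates, meaning non-specific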
HEK293 MPD ctr-1 = counter-screen for TRPC6 inhibitors: effect in parental HEK293 cells; shares compounds with TRPC6 inhibitor; parental HEK293 membrane potential dye fluorescence; membrane potential signal change, % at 10 µM; 920 compounds, 60% hits; AID 2780;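 active means membrane potential signal shifting up or down by more than 3 SD of buffer-only wells, on both duplicate plates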
HEK293 MPD ctr-2 = checks TRPC6 modulator effects in parental HEK293 cells | 2,400 compounds, 51% hits | membrane potential signal change, % at 10 µM | shares compounds with TRPC6 inhibitor | membrane potential dye fluorescence;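 active means membrane potential signal moves up or down beyond 5 SD from buffer-only wells, on both duplicate plates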
HEK293 MPD ctr 2-2 = second counter-screen for TRPC6 modulators: effect in parental HEK293 cells; shares compounds with TRPC6 inhibitor; membrane potential dye fluorescence; after compound, maximal acetylcholine stimulation; inhibition, % at 10 µM; 2,400 compounds, 14% hits;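 active means membrane potential signal drops by more than 5 SD from the mean control signal, in both duplicate plates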
TRPC4/MOR mod = mouse TRPC4 off-target activity of TRPC6 modulators; shares compounds with TRPC6 inhibitor; HEK293 TRPC4/mu-opioid, membrane potential fluorescence; percent change from control (negative = decrease, positive = increase), % at 10 µM; 2,400 compounds, 69% hits; AID 488927;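 active means membrane potential signal moved up or down beyond 5 SD of buffer control wells, in both duplicate plates, actives on both sides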
TRPC4 ctr inh 2 = mouse TRPC4 off-target activity of TRPC6 modulators, second screen | inhibition, % at 10 µM | shares compounds with TRPC6 inhibitor | 2,400 compounds, 55% hits | HEK293 TRPC4/mu-opioid, membrane potential dye fluorescence; stimulated with maximal-effect DAMGO;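 active means drop in membrane potential signal beyond 5 SD of the control wells in both duplicate plates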;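 further: TRPC4 counter screen for TRPC6 hits run under conditions tuned for TRPC6 not TRPC4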
TRPC6 block conf = confirmation of mouse TRPC6 inhibitors; shares compounds with TRPC6 inhibitor; HEK293-TRPC6, membrane potential dye, ACh-evoked depolarization; inhibition, % at 10 µM; 3,300 compounds, 43% hits;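 active means fluorescence ratio falls more than 5 SD below the full-stimulation control mean, in both duplicate runs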;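 further: integrated fluorescence ratio of peak minus minimum over baseline after agonist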
TRPC6 act confirm = confirmation of mouse TRPC6 activators; HEK293-TRPC6 membrane potential dye fluorescence, FDSS; AID 488961; shares compounds with TRPC6 inhibitor; 2,800 compounds, 11% hits; activation, % at 10 µM;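 active means ratio signal rise beyond 5 SD above unstimulated control wells' mean, seen in both duplicate runs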
Each line names hits and unclear results; the compound was inactive in the other large screens (follow-up assays come after a bar, where shown). Shown are actives, neighbours in structure and some others; about 2.3% of the full set was active somewhere.

COC(=O)c1ccc2nc(C)cc(Nc3ccccc3C)c2c1	TRPC6 inhibitor -5.9 | HEK293 MPD ctr-2 -149% | HEK293 MPD ctr 2-2 inactive | TRPC4/MOR mod -25% | TRPC4 ctr inh 2 43% | TRPC6 block conf 58% | TRPC6 act confirm inactive
CN1CCc2c(n(CC(O)CNCc3ccccc3)c3ccccc23)C1=O (configuration not stated)	none
CCOc1ccc(N(C)Cc2cc(=O)oc3ccc(OCC)cc23)cc1	none
CN1CCS/C1=C/C=C1/SC(=S)N(Cc2ccccc2)C1=O	TRPC6 act 19 | HEK293 MPD ctr-2 278% | HEK293 MPD ctr 2-2 inactive | TRPC4/MOR mod 49% | TRPC4 ctr inh 2 inactive | TRPC6 block conf inactive | TRPC6 act confirm 112%
Cn1c(NCc2ccc(Cl)cc2)nc2ccccc21	none
O=C(COC(=O)c1cnccn1)N=c1sccn1Cc1ccccc1Cl	none
COc1ccc(-c2csc(NC(=O)C3COc4ccccc4O3)n2)cc1OC (configuration not stated)	none
Cn1cccc1/C=C1\CCC/C(=C\c2cccn2C)C1=O	TRPC6 act 35 | HEK293 MPD ctr-2 261% | HEK293 MPD ctr 2-2 inactive | TRPC4/MOR mod 98% | TRPC4 ctr inh 2 inactive | TRPC6 block conf inactive | TRPC6 act confirm 66%
O=C(Nc1ccccc1C(=O)Nc1nnc(C(F)(F)F)s1)c1ccccc1Cl	TRPC6 inhibitor -6.51 | HEK293 MPD ctr-2 121.0% | HEK293 MPD ctr 2-2 inactive | TRPC4/MOR mod 25.5% | TRPC4 ctr inh 2 54.5% | TRPC6 block conf 55.0%
O=c1c2ccccc2oc2ccc(NCCCN3CCOCC3)cc12	none
NS(=O)(=O)c1ccc(CCNC(=O)COC(=O)/C=C/c2ccc(Cl)cc2)cc1	TRPC6 inhibitor -5.4 | HEK293 MPD ctr-2 inactive | HEK293 MPD ctr 2-2 inactive | TRPC4/MOR mod inactive | TRPC4 ctr inh 2 inactive | TRPC6 block conf inactive | TRPC6 act confirm inactive
COc1ccc(NC(=O)C2CCCN(c3nn4c(=O)cc(C)nc4s3)C2)cc1 (configuration not stated)	none
Cc1cc2oc(=O)cc(CN3CCN(C/C=C/c4ccccc4)CC3)c2cc1O	none
CC(C)C[C@H](NC(=O)c1[nH]cnc1C(=O)N[C@@H](C)C(=O)OCc1ccccc1)C(=O)OC(C)(C)C	TRPC6 inhibitor -5.8 | HEK293 MPD ctr-2 inactive | HEK293 MPD ctr 2-2 inactive | TRPC4/MOR mod inactive | TRPC4 ctr inh 2 inactive | TRPC6 block conf inactive | TRPC6 act confirm inactive
OCCNc1nc(Nc2ccc(Br)cc2)nc2ccccc12	TRPC6 inhibitor -7.04 | TRPC4 spec 2 46.0% | TRPC4 spec -20.5% | HEK293 MPD ctr 2-1 inactive | HEK293 MPD ctr-1 -181.0% | TRPC6 block conf inactive | TRPC6 act confirm inactive
Oc1ccc(N=Nc2ccc3c(c2)OCCO3)c(O)c1	none
CC(Oc1ccc(Cl)cc1Cl)C(=O)NNC(=O)C(=O)N1CCCCC1 (configuration not stated)	none
OCCCn1c(-c2ccccc2)csc1=Nc1ccccc1	TRPC6 inhibitor -5.76 | HEK293 MPD ctr-2 382.0% | HEK293 MPD ctr 2-2 141.0% | TRPC4/MOR mod 76.5% | TRPC4 ctr inh 2 inactive | TRPC6 block conf 126.0%
COc1ccc(C(=O)/C=C/c2cc(OC)c(O)c(OC)c2)c(F)c1	TRPC6 act 18 | HEK293 MPD ctr-2 288% | HEK293 MPD ctr 2-2 inactive | TRPC4/MOR mod 54% | TRPC4 ctr inh 2 inactive | TRPC6 block conf inactive | TRPC6 act confirm 108%
N=c1c2c(n(Cc3ccc(F)cc3)c3c1CCC3)CCCC2	TRPC6 inhibitor -5.41 | HEK293 MPD ctr-2 -188.5% | HEK293 MPD ctr 2-2 inactive | TRPC4/MOR mod -30.5% | TRPC4 ctr inh 2 30.0% | TRPC6 block conf inactive | TRPC6 act confirm inactive
CCN1CCN(c2nc3c(c(=O)n(C)c(=O)n3C)n2CCSc2nccc(C)n2)CC1	TRPC6 inhibitor -12 | HEK293 MPD ctr-2 -284% | HEK293 MPD ctr 2-2 118% | TRPC4/MOR mod -46% | TRPC4 ctr inh 2 72% | TRPC6 block conf 78% | TRPC6 act confirm inactive
COC(=O)c1ccc(/C=N/OCC(=O)NC2CCCCCCC2)cc1	TRPC6 inhibitor -9.1 | TRPC4 spec 2 inactive | TRPC4 spec 3.9% | HEK293 MPD ctr 2-1 inactive | HEK293 MPD ctr-1 3.9% | TRPC6 block conf inactive
O=C(C[n+]1ccc(Cc2ccccc2)cc1)Nc1ccc([N+](=O)[O-])cc1Cl	TRPC6 inhibitor -7.6 | TRPC4 spec 2 inactive | TRPC4 spec -27% | HEK293 MPD ctr 2-1 inactive | HEK293 MPD ctr-1 -334% | TRPC6 block conf inactive | TRPC6 act confirm inactive
CCOC(=O)N1CCC(N2Cc3cccc(C(=O)Nc4ccc(CC)cc4)c3C2=O)CC1	TRPC6 inhibitor -7.4 | TRPC4 spec 2 inactive | TRPC4 spec inactive | HEK293 MPD ctr 2-1 inactive | HEK293 MPD ctr-1 inactive | TRPC6 block conf inactive | TRPC6 act confirm inactive
Cc1ccc(CN2CCSc3ccc(C(=O)NCCCN4CCOCC4)cc32)cc1	none
O=C(c1ccccc1)C(CCC(CN1CCOCC1)C(=O)c1ccccc1)CN1CCOCC1 (configuration not stated)	none
